NPY Y2 blocker = NPY-Y2 receptor antagonists, primary screen, cell-based | NPY-Y2 expressing cells, antagonist mode | actives 0.99% (n = 140,000) | AID 793, 2007 | Neuropeptide Y receptor type 2 (Homo sapiens), P49146 | inhibition, % at 2.7 µM; in the data active = inhibition above about 17%;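 note: 0% = vehicle with agonist challenge and 100% = reference antagonist with challenge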
Target sequence (P49146 whole entry, looked up): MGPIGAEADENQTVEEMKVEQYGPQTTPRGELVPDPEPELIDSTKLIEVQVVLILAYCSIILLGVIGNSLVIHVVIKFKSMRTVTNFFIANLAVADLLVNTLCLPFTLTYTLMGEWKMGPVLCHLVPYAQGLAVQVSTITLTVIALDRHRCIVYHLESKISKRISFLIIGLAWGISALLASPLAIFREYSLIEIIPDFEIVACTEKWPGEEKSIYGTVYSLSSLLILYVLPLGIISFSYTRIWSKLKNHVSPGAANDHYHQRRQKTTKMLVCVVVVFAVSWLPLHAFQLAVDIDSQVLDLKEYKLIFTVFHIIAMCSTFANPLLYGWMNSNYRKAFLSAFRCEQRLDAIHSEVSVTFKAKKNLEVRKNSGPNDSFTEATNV
NPY2 pot ag = NPY-Y2 potentiators or agonists, primary screen, cell-based | activation, % at 3.6 µM | AID 1359, 2008 | Neuropeptide Y receptor type 2 (Homo sapiens), P49146 | cells expressing NPY-Y2, potentiator/agonist read-out | actives 0.45% (n = 220,000); in the data active = activation above about 27%;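 note: cells stimulated with NPY near EC25 plus isoproterenol at EC100; 0% = vehicle plus submaximal agonist and 100% = vehicle plus saturating agonist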
NPY Y1 blocker = NPY-Y1 receptor antagonists, primary screen, cell-based. inhibition, % at 3.6 µM. HEK293-CNG Y1 cells, membrane potential fluorescence; NPY at EC95, then isoproterenol. actives 1% (n = 200,000). Neuropeptide Y receptor type 1 (Homo sapiens), P25929. AID 1040, 2008;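 active = inhibition above the campaign mean inhibition of all tested compounds plus 3 SD, cut at about 20% in these data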;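 note: 0% = DMSO wells given NPY plus isoproterenol and 100% = isoproterenol alone without NPY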
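material = HEK293 cells with Y1 receptor plus CNG channel | also added = NPY 25 nM then isoproterenol 1 µM plus Ro 20-1724 25 µM | schedule = dye 3 h, compound 60 min room temperature, stimulation 45 min | measured by = membrane potential fluorescence | benchmarks = high control isoproterenol alone, low control NPY with isoproterenol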
NPY-Y1 PAM-ag = NPY-Y1 receptor potentiators or agonists, primary screen, cell-based; activation, % at 3.6 µM; NPY-Y1 expressing cells, potentiator/agonist activation; actives 0.37% (n = 220,000); in the data active = activation above about 33%, passing the limit was not always enough;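 note: cells stimulated with NPY at EC10 then isoproterenol at EC100; 0% = low agonist plus stimulus and 100% = saturating agonist plus stimulus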
An asterisk follows results filed as active; x = no result shown. Shown are actives, neighbours in structure and some others; about 1.8% of the full set was active somewhere.

SMILES	NPY Y2 blocker	NPY2 pot ag	NPY Y1 blocker	NPY-Y1 PAM-ag
Cc1c[nH]c2cccc(OCC(O)CNC(C)(C)C)c12 (centres undefined)	0	104*	-18	109*
COc1cc2c(cc1OC)-c1cc(NC3CCCCCC3)nc(=O)n1CC2	43*	-3	49*	-20
COCCCn1c(SCC(=O)NNC(=O)c2cccc(O)c2)nnc1-c1ccncc1	x	6	3	10
COc1ccc2cc(Br)ccc2c1CC(=O)N(C)C	x	2	1	14
O=C(CCC1CCCCC1)NNC(=O)c1cnccn1	3	-3	0	-26
C/C(=N\Nc1nc2ccccc2s1)c1ccc2c(c1)OCO2	31*	-9	35*	-13
O=C(Nc1ccc(C(=O)N2CCOCC2)cc1)c1cccc([N+](=O)[O-])c1	x	-7	7	11
c1csc(COc2ccccc2CNC2CCCCC2)c1	31*	14	23*	9
CC(C)CN(CC(C)C)C(=O)CS(=O)(=O)Cc1ccccc1	-2	9	-1	-10
CC1=CC(C)(C)n2c(O)c(N=N)c3c(C)c(C)cc1c32	x	-60	x	-57
COc1ccccc1N=C(C)C1=C(O)CC(c2ccccc2)CC1=O (centres undefined)	x	-14	21*	-28
CC(=O)c1sc(NC(=O)c2ccc(Cn3cc(Br)cn3)o2)nc1C	-6	48*	-13	46*
COc1ccc(N2CCN(c3oc(COc4ccc(Cl)cc4Cl)nc3C#N)CC2)cc1	11	-16	52*	-51
COc1ccc(OCC(O)Cn2c(=N)n(CCN3CCCCC3)c3ccccc32)cc1 (centres undefined)	19*	-20	34*	-43
CCSc1nc(C2CC2)cc(-c2ccco2)c1C#N	5	-4	7	-14
CCOC(=O)c1c(C)oc2ccc(O)c(CN3CCCCC3)c12	22*	-10	27*	-32
CSCCC(NC(=O)c1ccccc1)C(=O)N/N=C(\C)c1ccccc1 (centres undefined)	2	-2	1	-6
Cc1ccc(C(O)(C(=O)NN(C(=O)c2ccccc2)c2ccccc2)c2ccc(C)cc2)cc1	48*	3	59*	-16
O=c1cc(NCCCO)c2ccccc2o1	1	72*	10	110*
COC(=O)c1ccccc1NC(=O)COC(=O)c1ccccc1N=Nc1ccc(N(C)C)cc1	-2	14	1	14
CC(C)(C)n1nnnc1C(c1ccc(F)cc1)N(Cc1ccc(F)cc1)Cc1ccco1 (centres undefined)	27*	-7	47*	-10
Cc1ccc(S(=O)(=O)N2CCC(C(=O)Nc3nnc(-c4ccco4)s3)CC2)cc1	0	52*	-8	44*
CC(=O)NC(Cc1cccc(C)c1)C(=O)NC1CCN(C(=O)c2ccc([N+](=O)[O-])cc2)CC1 (centres undefined)	2	-12	6	-20
COc1cc2c(cc1OC)-c1cc(Nc3ccccc3)nc(=O)n1CC2	x	-53	x	-22
CC(C)(C)C1CCc2c(sc3nc(SCC(=O)O)nc(N)c23)C1 (centres undefined)	x	101*	x	105*
SMILES	NPY Y2 blocker	NPY2 pot ag	NPY Y1 blocker	NPY-Y1 PAM-ag
Cc1ccc(NC(=O)/C=C/c2cccc(C(F)(F)F)c2)cc1	5	-11	-1	-16
COc1ccc(COCC(O)CN2CCOCC2)cc1OC (centres undefined)	-1	79*	-12	54*
C(=C\c1ccccc1)/CSc1nnc(-c2cnccn2)n1Cc1ccco1	22*	-16	17	-17
COc1ccc(N(C(=O)c2ccc(Br)o2)C2C=CS(=O)(=O)C2)cc1 (centres undefined)	2	-1	-7	5
CCC(C)(C(=O)NC1CCCC1)N(Cc1cccs1)C(=O)c1ccc2c(c1)OCO2 (centres undefined)	18*	-5	27*	1
Cc1ccc2c(CSc3nnc4ccccn34)cc(=O)oc2c1C	4	-8	0	10
